In ChEMBL document CHEMBL1157853, “Synthesis, pharmacological activity and comparative QSAR modeling of 1,5-N,N'-substituted-2-(substituted naphthalenesulphonyl) glutamamides as possible anticancer agents” (2010):

How the values were obtained:
[1] = Antitumor activity against ip dosed mouse EAC implanted in Swiss albino mouse assessed as inhibition of ascitic fluid administered daily for 7 days measured on 9th day relative to control; type: functional, Ehrlich
How it was run: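 Female Swiss albino mice (18-20 g, 6 per group) implanted ip with 2×10^6 EAC cells/0.2 mL. Compound in phosphate buffer pH 7.2 (PBS + 2% Tween 80 when needed) given ip daily from day 2, seven doses; controls received vehicle. Day 9, after a 6 h fast, mice weighed before and after ascitic fluid removal; the difference is tumor weight. %TWI derived from mean test vs control weight.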

[2] = Antitumor activity against ip dosed mouse EAC implanted in Swiss albino mouse assessed as inhibition of ascitic cell administered daily for 7 days measured on 9th day relative to control; type: functional, Ehrlich
How it was run: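 Female Swiss albino mice (18-20 g, 6 per group, test vs vehicle control) given 2×10^6 EAC cells/0.2 mL ip. From day 2, compound in phosphate buffer pH 7.2 (2% Tween 80 in PBS if needed) given ip every 24 h for seven doses. Day 9, after a 6 h fast, ascitic fluid withdrawn and live cells counted by trypan blue and haemocytometer. %TCI derived from mean cells/ml in test vs control.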

CNC(=O)CCC(NS(=O)(=O)c1ccc(Br)c2ccccc12)C(=O)NC (configuration not stated)
inhibition (INH) [1]: 20.58% | inhibition (INH) [2]: 10.62%

CCCNC(=O)CCC(NS(=O)(=O)c1cccc2ccccc12)C(=O)NCCC (configuration not stated)
inhibition (INH) [1]: 16.15% | inhibition (INH) [2]: 14.21%

[N-]=[N+]=CC(=O)CC[C@H](N)C(=O)O [6-DIAZO-5-OXO-L-NORLEUCINE]
inhibition (INH) [1]: 100% | inhibition (INH) [2]: 100%

CCNC(=O)CCC(NS(=O)(=O)c1ccc(Br)c2ccccc12)C(=O)NCC (configuration not stated)
inhibition (INH) [1]: 24.34% | inhibition (INH) [2]: 16.22%

CCNC(=O)CCC(NS(=O)(=O)c1ccc(Cl)c2ccccc12)C(=O)NCC (configuration not stated)
inhibition (INH) [1]: 24.1% | inhibition (INH) [2]: 48.67%

CC(C)CNC(=O)CCC(NS(=O)(=O)c1cccc2ccccc12)C(=O)NCC(C)C (configuration not stated)
inhibition (INH) [1]: 11.93% | inhibition (INH) [2]: 61.96%

CO[C@@]12[C@H](COC(N)=O)C3=C(C(=O)C(C)=C(N)C3=O)N1C[C@@H]1N[C@@H]12 [MITOMYCIN]
inhibition (INH) [1]: 100% | inhibition (INH) [2]: 100%

CC(C)NC(=O)CCC(NS(=O)(=O)c1cccc2ccccc12)C(=O)NC(C)C (configuration not stated)
inhibition (INH) [1]: 17.74% | inhibition (INH) [2]: 43.96%

CC(C)CNC(=O)CCC(NS(=O)(=O)c1ccc(Cl)c2ccccc12)C(=O)NCC(C)C (configuration not stated)
inhibition (INH) [1]: 15.2% | inhibition (INH) [2]: 41.28%

O=C(CCC(NS(=O)(=O)c1cccc2ccccc12)C(=O)NC1CCCCC1)NC1CCCCC1 (configuration not stated)
inhibition (INH) [1]: 43.58% | inhibition (INH) [2]: 53.76%

O=C(CCC(NS(=O)(=O)c1cccc2ccccc12)C(=O)NCc1ccccc1)NCc1ccccc1 (configuration not stated)
inhibition (INH) [1]: 17.04% | inhibition (INH) [2]: 34.46%

CCCCNC(=O)CCC(NS(=O)(=O)c1ccc(Cl)c2ccccc12)C(=O)NCCCC (configuration not stated)
inhibition (INH) [1]: 20.71% | inhibition (INH) [2]: 33.1%

CCCCCCNC(=O)CCC(NS(=O)(=O)c1ccc(Cl)c2ccccc12)C(=O)NCCCCCC (configuration not stated)
inhibition (INH) [1]: 15.95% | inhibition (INH) [2]: 50.51%

COc1ccc2ccccc2c1S(=O)(=O)NC(CCC(=O)NC1CCCCC1)C(=O)NC1CCCCC1 (configuration not stated)
inhibition (INH) [1]: 13.52% | inhibition (INH) [2]: 4.34%

O=C(CCC(NS(=O)(=O)c1ccc(Cl)c2ccccc12)C(=O)NCc1ccccc1)NCc1ccccc1 (configuration not stated)
inhibition (INH) [1]: 22.69% | inhibition (INH) [2]: 22.94%

CNC(=O)CCC(NS(=O)(=O)c1ccc(Cl)c2ccccc12)C(=O)NC (configuration not stated)
inhibition (INH) [1]: 20.57% | inhibition (INH) [2]: 46.52%

CNC(=O)CCC(NS(=O)(=O)c1cccc2ccccc12)C(=O)NC (configuration not stated)
inhibition (INH) [1]: 27.42% | inhibition (INH) [2]: 69.32%

CCCNC(=O)CCC(NS(=O)(=O)c1ccc(Br)c2ccccc12)C(=O)NCCC (configuration not stated)
inhibition (INH) [1]: 2.96% | inhibition (INH) [2]: 14.86%

NC(=O)CCC(NS(=O)(=O)c1ccc(Br)c2ccccc12)C(N)=O (configuration not stated)
inhibition (INH) [1]: 36.46% | inhibition (INH) [2]: 58.25%

COc1ccc2ccccc2c1S(=O)(=O)NC(CCC(=O)NCc1ccccc1)C(=O)NCc1ccccc1 (configuration not stated)
inhibition (INH) [1]: 7.57% | inhibition (INH) [2]: 18.78%

[N-]=[N+]=CC(=O)OC[C@H](N)C(=O)O [AZASERINE]
inhibition (INH) [1]: 100% | inhibition (INH) [2]: 100%

NC(=O)CCC(NS(=O)(=O)c1ccc(Cl)c2ccccc12)C(N)=O (configuration not stated)
inhibition (INH) [1]: 55.21% | inhibition (INH) [2]: 48.52%

CC(C)NC(=O)CCC(NS(=O)(=O)c1ccc(Cl)c2ccccc12)C(=O)NC(C)C (configuration not stated)
inhibition (INH) [1]: 24.68% | inhibition (INH) [2]: 75.17%

CCCCCNC(=O)CCC(NS(=O)(=O)c1cccc2ccccc12)C(=O)NCCCCC (configuration not stated)
inhibition (INH) [1]: 56.62% | inhibition (INH) [2]: 17.64%

NC(=O)CCC(NS(=O)(=O)c1cccc2ccccc12)C(N)=O (configuration not stated)
inhibition (INH) [1]: 32.19% | inhibition (INH) [2]: 38.34%

O=C(CCC(NS(=O)(=O)c1ccc(Br)c2ccccc12)C(=O)NCc1ccccc1)NCc1ccccc1 (configuration not stated)
inhibition (INH) [1]: 8.99% | inhibition (INH) [2]: 23.5%

CCNC(=O)CCC(NS(=O)(=O)c1cccc2ccccc12)C(=O)NCC (configuration not stated)
inhibition (INH) [1]: 24.61% | inhibition (INH) [2]: 27.92%

CCCCCNC(=O)CCC(NS(=O)(=O)c1ccc(Br)c2ccccc12)C(=O)NCCCCC (configuration not stated)
inhibition (INH) [1]: 22.81% | inhibition (INH) [2]: 10.42%

CCCCNC(=O)CCC(NS(=O)(=O)c1cccc2ccccc12)C(=O)NCCCC (configuration not stated)
inhibition (INH) [1]: 14.34% | inhibition (INH) [2]: 16.17%

CCCCCCNC(=O)CCC(NS(=O)(=O)c1c(OC)ccc2ccccc12)C(=O)NCCCCCC (configuration not stated)
inhibition (INH) [1]: 5.19% | inhibition (INH) [2]: 14.79%

CCCNC(=O)CCC(NS(=O)(=O)c1ccc(Cl)c2ccccc12)C(=O)NCCC (configuration not stated)
inhibition (INH) [1]: 18.73% | inhibition (INH) [2]: 39.33%
